From ChEMBL document CHEMBL3864141, “Cyclic non-opioid dynorphin A analogues for the bradykinin receptors” (Bioorg Med Chem Lett, 2016)
Positions of bridges follow the written chain, without caps; N, C: chain ends. Non-standard residues stand in square brackets, D forms with d. Residues, ends and D or L forms follow the SMILES beside them. Nle = CCCC[C@H](N)C(=O)O

How the values were obtained:
[1] = Displacement of [3H]BK from bradykinin receptor in rat brain membranes at pH 6.8 after 2 hrs by liquid scintillation counting method; type: cell membranes, Membrane
Procedure, shortened: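 Competitive binding of [3H]BK to rat brain membranes at pH 6.8. Non-specific binding was defined with 10 μM kallidin. IC50 values were obtained by nonlinear least-squares regression of data from at least two independent experiments run in duplicate, and were also reported as logarithmic values.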

[2] = Displacement of [3H]DALKD from bradykinin receptor in rat brain membranes at pH 6.8 after 2 hrs by liquid scintillation counting method; type: cell membranes, Membrane
[3] = Half life in rat plasma by RP-HPLC method; type: ADME, cell-free
Procedure, shortened: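 Peptide incubated in rat plasma at 37 °C and sampled at 1, 2, 4 and 8 h. Quenched samples were analysed by RP-HPLC. Half-life was calculated as t1/2 = 0.693/b, where b is the slope of the linear fit.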

SMILES | IC50 [1] [µM] | pIC50 [1] | IC50 [2] [µM] | pIC50 [2] | half-life [3] [h]
CC[C@H](C)[C@@H]1NC(=O)[C@H](CCCNC(=N)N)NC(=O)[C@H](CC(C)C)NC(=O)CC[C@@H](C(=O)N[C@@H](CCCCN)C(=O)O)NC(=O)[C@H](CCCNC(=N)N)NC1=O (LRIREK-OH; lactam N-5) | 1.51 | 5.82 |  |  | 
CCCC[C@H](NC(=O)[C@H](CCCCN)NC(=O)[C@@H]1CCCN1C(=O)[C@H](CCCCN)NC(=O)[C@@H](N)CCCC)C(=O)N[C@@H](CCCCN)C(=O)O (H-[Nle]KPK[Nle]K-OH) |  |  | 0.078 | 7.11 | 
CC[C@H](C)[C@@H]1NC(=O)[C@H](CCCNC(=N)N)NC(=O)[C@H](CC(C)C)NC(=O)[C@H](Cc2ccccc2)NC(=O)CC[C@@H](C(=O)N[C@@H](CCCCN)C(=O)O)NC(=O)[C@H](CCCNC(=N)N)NC1=O (FLRIREK-OH; lactam N-6) | 0.191 | 6.72 |  |  | 5.5
CC[C@H](C)[C@@H]1NC(=O)[C@H](CCCNC(=N)N)NC(=O)[C@H](CC(C)C)NC(=O)[C@H](CCCCN)NC(=O)CC[C@@H](C(=O)N[C@@H](CCCCN)C(=O)O)NC(=O)[C@H](CCCNC(=N)N)NC1=O (KLRIREK-OH; lactam N-6) | 0.302 | 6.52 |  |  | 
